The source made the active and inactive calls. The calls are words filed in the database; no cut-off is given here.
Columns and labels:
[1] = molecular target: T1, Nucleotide-binding oligomerization domain-containing protein 2 (Homo sapiens, UniProt Q9HC29); test: Inhibition of NOD2 in human PBMC-derived macrophages assessed as reduction in MDP-stimulated JNK phosphorylation at 1 to 10 uM preincubated for 1 hr followed by MDP stimulation for 1 hr by Western blot analysis
[2] = molecular target: T1, Nucleotide-binding oligomerization domain-containing protein 2; test: Inhibition of NOD2 in human PBMC-derived macrophages assessed as reduction in MDP-stimulated RIP2 phosphorylation at 1 to 10 uM preincubated for 1 hr followed by MDP stimulation for 1 hr by Western blot analysis
[3] = molecular target: T2, Nucleotide-binding oligomerization domain-containing protein 1 (Homo sapiens) (UniProt Q9Y239); test: Inhibition of NOD1 in human PBMC-derived macrophages assessed as reduction in C12-iE-DAP-stimulated IL6 mRNA expression at 10 uM preincubated for 1 hr followed by C12-iE-DAP stimulation for 90 mins by RT-qPCR analysis
T2 sequence (whole entry): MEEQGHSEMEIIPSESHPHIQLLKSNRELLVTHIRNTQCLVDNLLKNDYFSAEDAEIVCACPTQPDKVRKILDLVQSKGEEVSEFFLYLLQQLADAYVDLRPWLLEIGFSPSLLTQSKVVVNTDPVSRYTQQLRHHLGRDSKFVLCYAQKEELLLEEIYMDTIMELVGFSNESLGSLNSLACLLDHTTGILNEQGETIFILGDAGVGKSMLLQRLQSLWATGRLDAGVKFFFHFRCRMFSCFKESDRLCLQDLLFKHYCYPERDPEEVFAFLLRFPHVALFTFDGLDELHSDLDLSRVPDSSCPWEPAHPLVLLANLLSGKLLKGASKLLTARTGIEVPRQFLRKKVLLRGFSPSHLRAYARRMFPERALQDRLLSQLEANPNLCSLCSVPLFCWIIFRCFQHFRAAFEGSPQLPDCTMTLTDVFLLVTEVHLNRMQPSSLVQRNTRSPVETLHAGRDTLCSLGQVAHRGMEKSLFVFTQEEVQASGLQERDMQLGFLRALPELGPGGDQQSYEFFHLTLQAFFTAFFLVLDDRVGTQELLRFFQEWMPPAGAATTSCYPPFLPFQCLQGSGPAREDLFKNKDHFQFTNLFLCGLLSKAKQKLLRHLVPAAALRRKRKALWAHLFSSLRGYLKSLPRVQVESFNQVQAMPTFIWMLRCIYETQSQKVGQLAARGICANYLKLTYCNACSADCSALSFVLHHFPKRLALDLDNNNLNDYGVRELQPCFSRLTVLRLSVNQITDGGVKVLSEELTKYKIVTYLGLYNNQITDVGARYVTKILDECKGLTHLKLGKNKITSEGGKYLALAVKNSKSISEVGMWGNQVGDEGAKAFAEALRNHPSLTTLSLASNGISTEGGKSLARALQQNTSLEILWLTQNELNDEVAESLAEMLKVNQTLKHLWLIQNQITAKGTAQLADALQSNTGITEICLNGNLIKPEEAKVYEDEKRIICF
In short: (§1)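 Human CD14+ monocytes from donor PBMC, differentiated 7 days with M-CSF 20 ng/mL to macrophages; 1.0 × 10^6 cells pretreated 1 h with compound (final 0.1% DMSO), then C12-iE-DAP 500 ng/mL or MDP 5 μg/mL for 90 min. IL-6/TNF-α mRNA by qRT-PCR, normalized to GAPDH; stimulated response set to 100%.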

[4] = molecular target: T2, Nucleotide-binding oligomerization domain-containing protein 1 (Homo sapiens); test: Inhibition of NOD1 in human THP1 cells assessed as suppression of C12-iE-DAP-stimulated RIP2 phosphorylation at 1 to 10 uM preincubated for 1 hr followed by C12-iE-DAP stimulation after 45 mins by Western blot analysis; type: cell-based
In short: (§2)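 PMA (20 ng/mL, 48 h)-differentiated THP1 macrophages rested 24 h in PMA-free medium, serum-starved (0.1% FBS) overnight, pretreated 1 h with compound, stimulated 45 min with C12-iE-DAP 50 ng/mL. Lysates run on 8% SDS-PAGE, immunoblotted for phospho and total RIP2, p38, JNK, ERK and IκBα.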

[5] = molecular target: T2, Nucleotide-binding oligomerization domain-containing protein 1 (Homo sapiens); test: Inhibition of NOD1 in human PBMC-derived macrophages assessed as reduction in C12-iE-DAP-stimulated ERK phosphorylation at 1 to 10 uM preincubated for 1 hr followed by C12-iE-DAP stimulation for 45 mins by Western blot analysis
[6] = molecular target: T1, Nucleotide-binding oligomerization domain-containing protein 2; test: Inhibition of NOD2 in human PBMC-derived macrophages assessed as reduction in MDP-stimulated TNFalpha mRNA expression at 10 uM preincubated for 1 hr followed by MDP stimulation for 90 mins by RT-qPCR analysis
In short: as §1

[7] = molecular target: T1, Nucleotide-binding oligomerization domain-containing protein 2; test: Inhibition of human NOD2 expressed in HEK293 cells assessed as suppression of MDP-stimulated p38 phosphorylation preincubated for 1 hr followed by MDP stimulation measured after 1 hr by Western blot analysis
[8] = molecular target: T2, Nucleotide-binding oligomerization domain-containing protein 1 (Homo sapiens); test: Inhibition of NOD1 in human PBMC-derived macrophages assessed as reduction in C12-iE-DAP-stimulated p38 phosphorylation at 1 to 10 uM preincubated for 1 hr followed by C12-iE-DAP stimulation for 45 mins by Western blot analysis
[9] = molecular target: Toll-like receptor 2 (Homo sapiens) (UniProt O60603); test: Inhibition of human TLR2 expressed in HEK-Blue cells assessed as reduction in Pam3CSK4-stimulated SEAP release preincubated for 3 hrs followed by Pam3CSK4 addition measured after 20 hrs by spectrophotometric analysis; type: cell-based
[10] = molecular target: T1, Nucleotide-binding oligomerization domain-containing protein 2; test: Inhibition of NOD2 in human PBMC-derived macrophages assessed as reduction in MDP-stimulated ERK phosphorylation at 1 to 10 uM preincubated for 1 hr followed by MDP stimulation for 1 hr by Western blot analysis
[11] = molecular target: T1, Nucleotide-binding oligomerization domain-containing protein 2; test: Inhibition of human NOD2 expressed in HEK293 cells assessed as suppression of MDP-stimulated JNK phosphorylation preincubated for 1 hr followed by MDP stimulation measured after 1 hr by Western blot analysis
[12] = molecular target: T2, Nucleotide-binding oligomerization domain-containing protein 1 (Homo sapiens); test: Inhibition of NOD1 in human THP1 cells assessed as reduction of C12-iE-DAP-mediated decrease in IkBalpha levels at 1 to 10 uM preincubated for 1 hr followed by C12-iE-DAP addition measured after 45 mins by Western blot analysis; type: cell-based
In short: as §2

[13] = molecular target: T1, Nucleotide-binding oligomerization domain-containing protein 2; test: Inhibition of NOD2 in human PBMC-derived macrophages assessed as reduction of MDP-mediated decrease in IkBalpha levels at 1 to 10 uM preincubated for 1 hr followed by MDP stimulation for 1 hr by Western blot analysis

T1 sequence (Q9HC29 whole entry, the tested form may be a part): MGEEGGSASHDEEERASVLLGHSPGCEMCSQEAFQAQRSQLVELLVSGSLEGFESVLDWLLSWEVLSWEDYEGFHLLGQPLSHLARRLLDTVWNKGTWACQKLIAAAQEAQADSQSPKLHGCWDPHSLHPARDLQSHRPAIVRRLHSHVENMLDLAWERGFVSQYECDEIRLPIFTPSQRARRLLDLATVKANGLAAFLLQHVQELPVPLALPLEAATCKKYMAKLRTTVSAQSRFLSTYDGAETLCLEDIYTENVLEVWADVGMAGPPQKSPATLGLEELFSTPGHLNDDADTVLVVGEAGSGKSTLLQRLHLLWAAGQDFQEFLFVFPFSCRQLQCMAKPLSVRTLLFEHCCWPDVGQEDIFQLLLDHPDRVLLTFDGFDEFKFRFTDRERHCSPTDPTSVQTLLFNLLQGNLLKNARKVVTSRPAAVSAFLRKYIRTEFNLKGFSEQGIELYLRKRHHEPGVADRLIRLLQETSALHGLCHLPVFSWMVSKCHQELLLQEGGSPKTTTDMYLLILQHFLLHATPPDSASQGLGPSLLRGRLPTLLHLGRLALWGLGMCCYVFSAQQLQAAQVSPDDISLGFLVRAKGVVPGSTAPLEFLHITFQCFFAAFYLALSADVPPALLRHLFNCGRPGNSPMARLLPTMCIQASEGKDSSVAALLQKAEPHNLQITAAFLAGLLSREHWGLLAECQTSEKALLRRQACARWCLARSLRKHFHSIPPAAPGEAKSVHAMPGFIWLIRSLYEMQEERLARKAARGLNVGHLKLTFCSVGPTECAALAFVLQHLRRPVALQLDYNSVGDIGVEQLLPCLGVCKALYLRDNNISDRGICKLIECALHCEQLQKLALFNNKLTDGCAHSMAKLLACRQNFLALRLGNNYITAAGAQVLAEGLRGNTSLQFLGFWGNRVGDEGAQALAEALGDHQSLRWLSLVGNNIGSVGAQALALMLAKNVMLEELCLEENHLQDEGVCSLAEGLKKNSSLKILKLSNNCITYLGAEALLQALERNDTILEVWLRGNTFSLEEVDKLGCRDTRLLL
Toll-like receptor 2 (Homo sapiens), sequence (O60603 whole entry, the tested form may be a part): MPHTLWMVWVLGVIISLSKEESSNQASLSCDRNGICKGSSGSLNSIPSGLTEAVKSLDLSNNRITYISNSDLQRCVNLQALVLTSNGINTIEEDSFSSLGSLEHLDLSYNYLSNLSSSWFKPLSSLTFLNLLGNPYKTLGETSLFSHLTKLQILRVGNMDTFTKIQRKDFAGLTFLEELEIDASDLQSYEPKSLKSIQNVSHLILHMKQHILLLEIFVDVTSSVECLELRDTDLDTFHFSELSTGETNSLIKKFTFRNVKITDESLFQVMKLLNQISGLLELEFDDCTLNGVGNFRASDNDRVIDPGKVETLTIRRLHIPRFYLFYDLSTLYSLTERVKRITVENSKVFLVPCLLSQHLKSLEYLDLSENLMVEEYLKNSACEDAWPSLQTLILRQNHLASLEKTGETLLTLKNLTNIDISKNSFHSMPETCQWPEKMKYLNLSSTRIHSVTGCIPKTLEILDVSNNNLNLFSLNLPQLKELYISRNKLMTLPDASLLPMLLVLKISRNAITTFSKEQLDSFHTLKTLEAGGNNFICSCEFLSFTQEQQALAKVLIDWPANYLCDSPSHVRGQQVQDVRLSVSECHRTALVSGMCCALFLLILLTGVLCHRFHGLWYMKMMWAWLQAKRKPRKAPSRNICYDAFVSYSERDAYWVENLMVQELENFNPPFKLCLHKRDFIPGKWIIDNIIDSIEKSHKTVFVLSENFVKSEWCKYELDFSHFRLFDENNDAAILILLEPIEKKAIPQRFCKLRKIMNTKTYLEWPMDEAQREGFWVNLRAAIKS

## CCCNC(=O)CC[C@H]1NC(=O)c2cc(Oc3cccc(N(C)C)c3)c(NC(=O)COCc3ccccc3)cc2NC1=O
[1]
  inhibition: Active
[2]
  inhibition: Active
[3]
  inhibition: 54.6%
[4]
  inhibition: Active
[5]
  inhibition: Active
[6]
  inhibition: Active
[7]
  inhibition: Dose-dependent effect
[8]
  inhibition: Active
[9]
  inhibition: inactive
[10]
  inhibition: Active
[11]
  inhibition: Dose-dependent effect
[12]
  inhibition: Active
[13]
  inhibition: Active
